According to ChEMBL document CHEMBL1140921, “Discovery of novel Myc-Max heterodimer disruptors with a three-dimensional pharmacophore model” (J Med Chem, 2009):
Calls of active or inactive are those of the source. No cut-off for these calls is given here.

Columns and labels:
[1] = Inhibition of 6-His tagged recombinant c-Myc353-437 gene binding to Max(S) protein assessed as disruption of heterodimer formation by circular dichroism assay
Summary of the method: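 Circular dichroism on equimolar c-Myc and Max (1.5 µM each), with helical content read as ellipticity at 222 nm. Compounds were screened at 200 µM (average of three independent trials), then titrated over a concentration range. The fitted Kcomp was multiplied by the independently determined c-Myc–Max dissociation constant to estimate affinity for c-Myc monomer. Triplicate.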

HL-60 = assay: Cytotoxicity against human HL60 cells by MTS assay; format: functional, cell-based
Summary of the method: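 HL60 cell growth dose-response profiles; IC50 calculated from the profile on day 5 after compound addition.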

[2] = Cytotoxicity against rat c-Myc knockout KO-HMG cells overexpressing HMGA1b by MTS assay; format: cell-based

Row | IC50 [1] [µM] | SMILES | IC50 (HL-60) [µM] | further results
1 | 10 | CCCCOC(=O)CCN1C(=O)/C(=C/c2ccc(CC)cc2)SC1=S | – | –
2 | 49 | CCc1ccc(/C=C2\SC(=S)NC2=O)cc1 | 35 | –
3 | 4.6 | CCCN1C(=O)/C(=C/c2ccc(CC)cc2)SC1=S | – | –
4 | 41 | O=C1NC(=S)S/C1=C\c1ccc(Cl)cc1 | – | –
5 | 38 | CC(C)c1ccc(/C=C2\SC(=S)NC2=O)cc1 | – | –

The next lines start with the compound.

Row | SMILES | IC50 [1] [µM] | IC50 (HL-60) [µM] | further results
6 | CN(C)c1ccc(/C=C2\SC(=S)NC2=O)cc1 | – | – | Activity [1]: inactive
7 | CCc1ccc(OCC(=O)Nc2ccc(C)cc2Br)cc1 | – | 23 | IC50 [2]: > 55 µM
8 | Cc1ccc(C)c(OCN2Cc3ccccc3C2C=O)c1 (stereo not drawn) | – | 15 | IC50 [2]: > 35 µM
9 | O=C1NC(=S)S/C1=C\c1ccc(O)cc1 | – | – | Activity [1]: inactive
10 | O=C1NC(=S)S/C1=C\c1ccc(O)c(O)c1 | 23 | – | –
